Laboratory results: ChEMBL document CHEMBL4138224, “DNA intercalators based on (1,10-phenanthrolin-2-yl)isoxazolidin-5-yl core with better growth inhibition and selectivity than cisplatin upon head and neck squamous cells carcinoma” (Eur J Med Chem, 2018)
The source made the active and inactive calls. No cut-off for these calls is given here.

How the values were obtained:
[1] = Cytotoxicity against human HN6 cells assessed as decrease in cell viability after 24 hrs by MTT assay; type: functional, cell-based; conditions: HN-6, 24 h
Procedure, shortened: (§1)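 Cells seeded at 1×10^4 per well in complete medium with 10% FBS and antibiotics, 37 °C, 5% CO2. Washed with serum-free medium, then exposed to compounds for 24 h. MTT (5 mg/mL) added for a further 4 h, formazan dissolved in DMSO, absorbance read at 490 nm. Triplicates; IC50 obtained by non-linear regression of dose-response curves.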

Bacteria = assay: Induction of bacterial pGEM-T easy DNA intercalation assessed as topoisomerase 1-mediated conversion of relaxed plasmid DNA to negatively supercoiled DNA at 10 nM after 30 mins by agarose-gel electrophoresis method
Procedure, shortened: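 Relaxed pGEM-T Easy plasmid was made by Topo I treatment of supercoiled plasmid. Stopped with SDS/proteinase K (30 min, 50 °C). Run on 1% agarose in TBE, ethidium bromide stain; relaxed-to-supercoiled conversion scored.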

WSU-HN13 [2] = assay: Cytotoxicity against human HN13 cells assessed as decrease in cell viability after 24 hrs by MTT assay; type: functional, cell-based; conditions: WSU-HN13, 24 h; procedure, shortened: as §1
HeLa = assay: Cytotoxicity against human HeLa cells assessed as decrease in cell viability after 24 hrs by MTT assay; type: functional, cell-based; procedure, shortened: as §1
Bos taurus [3] = species on record: Bos taurus; assay: Induction of calf thymus B DNA intercalation assessed as DNA melting temperature at 31 uM by UV-vis spectrophotometric method (reference value: 354K)
Procedure, shortened: (§2)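 ct-DNA (31 μM in base pair) mixed with 31 μM compound, taken as saturating, in PBS. Absorbance at 260 nm monitored while heating 308 to 388 K at 1 K/min with a Peltier unit, giving melting curves. Binding constants estimated from the melting data.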

Bos taurus [4] = species on record: Bos taurus; assay: Induction of calf thymus B DNA intercalation assessed as drug binding constant at DNA melting temperature at 31 uM by UV-vis spectrophotometric method; procedure, shortened: as §2
Bos taurus [5] = species on record: Bos taurus; assay: Induction of calf thymus B DNA intercalation at 36 uM by CD spectra method
Procedure, shortened: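 CD titration at 25 °C in quartz cells: fixed ct-DNA (12.6 μM in base pair) with compound added from a 4.26 mM DMSO stock, final 0 to about 35 μM. Each spectrum is an average of 5 runs with 5 min equilibration before each scan, corrected for dilution, cell and solvent.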

184B5 = assay: Cytotoxicity against human 184B5 cells assessed as decrease in cell viability after 24 hrs by MTT assay; type: cell-based; conditions: 184B5, 24 h; procedure, shortened: as §1
[6] = Selectivity index, ratio of IC50 for human 184B5 cells to IC50 for human HN6 cells; type: toxicity; conditions: 184B5 cells versus HN6 cells, read-out: Ratio IC50
WSU-HN13 [7] = assay: Potency index, ratio of cisplatin IC50 to test compound IC50 for human HN13 cells; type: functional
[8] = Selectivity index, ratio of IC50 for human 184B5 cells to IC50 for human HeLa cells; type: toxicity; conditions: 184B5 cells versus HeLa cells, read-out: Ratio IC50
[9] = Potency index, ratio of cisplatin IC50 to test compound IC50 for human HN6 cells; type: functional
[10] = Selectivity index, ratio of IC50 for human 184B5 cells to IC50 for human HN13 cells; type: toxicity; conditions: 184B5 cells versus HN13 cells, read-out: Ratio IC50

COc1ccccc1CN1O[C@@H](CO)C[C@@H]1c1ccc2ccc3cccnc3c2n1 (relative stereo)
IC50 [1]: 24.8 µM
Activity (Bacteria): Active
IC50 (WSU-HN13 [2]): 25.4 µM
IC50 (HeLa): 40.2 µM
Tm (Bos taurus [3]): 81.9 °C
K (Bos taurus [4]): 9.26 ×10³ /M
Activity (Bos taurus [5]): Active
IC50 (184B5): 381 µM

COc1ccccc1CN1O[C@H](CO)C[C@@H]1c1ccc2ccc3cccnc3c2n1 (relative stereo)
selectivity ratio [6]: 51.4
IC50 [1]: 6.3 µM
Activity (Bacteria): Active
Ratio IC50 (WSU-HN13 [7]): 9.2
selectivity ratio [8]: 24.3
IC50 (WSU-HN13 [2]): 4.5 µM
IC50 (HeLa): 13.3 µM
Tm (Bos taurus [3]): 84.9 °C
Ratio IC50 [9]: 3.4
selectivity ratio [10]: 72
K (Bos taurus [4]): 4.53 ×10⁴ /M
Activity (Bos taurus [5]): Active
IC50 (184B5): 324 µM
